OX1R antag-1: OX1R (HCRTR1) antagonists, primary screen, fluorescence, CHO/OX1R cells, Fluo-8 calcium, orexin A | Orexin/Hypocretin receptor type 1 (Homo sapiens), O43613 | Fluo-8 calcium fluorescence | inhibition, % at 5 µM | 330,000 compounds, 0.43% hits | AID 434989, 2010;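 active = inhibition above its plate's threshold, mean inhibition of all tested compounds on the plate plus 3 SD, cut at about 37% in these data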;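 also: 0% = orexin A challenge wells and 100% = SB-334867-A antagonist wells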
OX1R antag-2: antagonists of human orexin 1 receptor (OX1R) | Orexin/Hypocretin receptor type 1 (Homo sapiens), O43613 | OX1R-expressing cells, FRET antagonist read-out | inhibition, % at 6.6 µM | 330,000 compounds, 1.8% hits | AID 485270, 2010; in the data active = inhibition mostly above about 38%, no sharp cut-off; inactive = mostly below about 40%;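 also: 0% = agonist challenge alone and 100% = reference antagonist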
TAAR1 antagonist: human TAAR1 antagonists, primary screen, Fluo-8 calcium fluorescence, CHO RD-HGA16 cells; inhibition, % at 3 µM; AID 624466, 2012; Trace amine-associated receptor 1 (Homo sapiens), Q96RJ0; 360,000 compounds, 1.5% hits; antagonist;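 active = inhibition above a per-plate cutoff, the mean inhibition of test compounds on that plate plus 3 SD, cut at about 49% in these data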;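 also: 0% = DMSO plus EC80 beta-PEA response and 100% = DMSO alone without agonist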
Target sequence (Q96RJ0 whole entry, looked up): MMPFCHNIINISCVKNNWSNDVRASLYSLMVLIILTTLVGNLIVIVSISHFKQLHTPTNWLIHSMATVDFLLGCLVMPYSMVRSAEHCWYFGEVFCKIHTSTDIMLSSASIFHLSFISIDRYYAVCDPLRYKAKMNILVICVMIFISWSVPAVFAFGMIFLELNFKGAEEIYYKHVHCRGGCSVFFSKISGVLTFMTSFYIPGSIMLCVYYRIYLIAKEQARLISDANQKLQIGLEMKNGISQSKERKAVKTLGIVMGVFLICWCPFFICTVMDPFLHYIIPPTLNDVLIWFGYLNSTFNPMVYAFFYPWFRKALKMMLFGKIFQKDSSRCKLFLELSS
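Assay system: RD-HGA16 CHO cells with stable hTAAR1 and Gα16 / Reagent: EC80 β-phenethylamine stimulus / Doses: 3 µM, single point / Timing: dye loading 75 min at 37 °C, then 30 min room temperature / Measured by: Fluo-8 intracellular calcium dye fluorescence, real-time kinetic reads / Controls: vehicle wells and EC80 agonist wells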
GPR7 antagonist: GPR7 receptor antagonists, primary screen, cell-based, fluorescence, single concentration; Neuropeptides B/W receptor type 1 (Homo sapiens), P48145; GPR7-expressing cells, fluorescence antagonist assay; inhibition, % at 4.4 µM; 290,000 compounds, 1.1% hits; in the data active = inhibition above about 16%, passing the limit was not always enough;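 also: cells stimulated with the agonist NPW; 0% = agonist with vehicle and 100% = vehicle without agonist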
Target sequence (P48145 whole entry, looked up): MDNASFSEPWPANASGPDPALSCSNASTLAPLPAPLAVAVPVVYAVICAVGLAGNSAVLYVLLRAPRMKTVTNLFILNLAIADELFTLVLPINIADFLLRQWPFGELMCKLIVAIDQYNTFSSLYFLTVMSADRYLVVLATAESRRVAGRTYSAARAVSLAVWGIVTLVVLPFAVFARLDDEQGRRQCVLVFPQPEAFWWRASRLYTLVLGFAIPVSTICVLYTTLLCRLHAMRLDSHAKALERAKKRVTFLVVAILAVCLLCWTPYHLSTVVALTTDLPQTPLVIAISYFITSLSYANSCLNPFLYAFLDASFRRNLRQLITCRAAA
TAAR1 ag: human TAAR1 agonists, primary screen, Fluo-8 calcium fluorescence, CHO RD-HGA16 cells | vehicle wells 0%, saturating PEA agonist 100% | activation, % at 3 µM | 360,000 compounds, 0.99% hits;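 active = activation above the mean activation of all test compounds in the run plus 3 SD, cut at about 38% in these data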
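Test system: RD-HGA16 (CHO) cells co-expressing Gα16 and hTAAR1 / Benchmarks: DMSO vehicle as 0%, PEA at EC100 as 100% / Repeats: no replicates (n 1) / Measure: % activation from peak over basal fluorescence ratio, DMSO-to-PEA scaled / Timing: 17-24 h plating, Fluo-8 75 min 37 °C, 30 min RT / Technique: kinetic Fluo-8 calcium fluorescence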
CHO parental Ca: ATP-evoked calcium signal inhibitors, parental CHO, primary screen, counter-screen for OX1R antagonist project, cell-based, fluorescence, Fluo-8 calcium dye | parental CHO-K1, ATP-induced calcium, Fluo-8 fluorescence | inhibition, % at 5.6 µM | 330,000 compounds, 0.63% hits | AID 463079, 2010;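 active = inhibition above that plate's mean sample inhibition plus 3 SD, cut at about 26% in these data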;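 also: 0% = ATP-challenged DMSO wells and 100% = DMSO wells without ATP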
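Measured by: calcium-sensitive Fluo-8 fluorescence / Test system: CHO parental line / Controls: ATP-challenged DMSO wells low, unchallenged DMSO wells high / Measure: % inhibition / Compound: single nominal dose of 5.6 µM per compound / Replicates: single well per compound, no replicates / Reagent: ATP as calcium-mobilizing challenge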
TAAR1 ag conf: human TAAR1 agonists, retest of hits, confirmation, Fluo-8 calcium fluorescence, CHO RD-HGA16 cells. AID 651783, 2012. 2,400 compounds, 82% hits. activation, % at 3 µM. scaled: DMSO 0%, maximal phenethylamine 100%. shares compounds with TAAR1 ag;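 active = activation above a cutoff set at the run's mean compound activation plus 3 SD, cut at about 39% in these data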
Ga16 nonsel ag: nonselective calcium mobilization agonists, CHO-Ga16 cells, counter-screen for hTAAR1 agonist project, cell-based, fluorescence, CHO-Ga16 parental line. activation, % at 3 µM. Fluo-8 calcium fluorescence; normalized to maximal ATP response, DMSO zero. 2,400 compounds, 50% hits. AID 651787, 2012. shares compounds with TAAR1 ag;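 active = activation above the run cutoff, the mean activation over all tested wells plus 3 SD, cut at about 12% in these data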;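 also: 0% = DMSO wells and 100% = maximal ATP response on the peak over basal ratio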
TAAR1 desens: TAAR1 desensitization by agonist hits, confirmation, counter-screen for TAAR1 agonist project, cell-based, fluorescence, tachyphylaxis; shares compounds with TAAR1 ag; CHO RD-HGA16 hTAAR1, Fluo-8 calcium, beta-PEA response inhibition; inhibition, % at 3 µM; 2,400 compounds, 46% hits; AID 651951, 2012;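 active = inhibition above the run cutoff, the mean inhibition of all test compounds plus 3 SD, cut at about 49% in these data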;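 also: beta-PEA stimulus applied at its EC80; loss of beta-PEA calcium signal after compound pretreatment read as receptor desensitization; 0% = DMSO with beta-PEA at EC80 and 100% = DMSO alone without agonist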
Ga16 nonsel ant: inhibition of ATP-evoked calcium response in CHO-Ga16 cells, counter-screen for TAAR1 agonist project, cell-based, fluorescence; CHO-Ga16 ATP-induced calcium, Fluo-8 fluorescence; inhibition, % at 3 µM; AID 651952, 2012; shares compounds with TAAR1 ag; 2,400 compounds, 39% hits;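 active = inhibition above the plate's mean compound inhibition plus 3 SD, computed per plate, cut at about 22% in these data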;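 also: 0% = EC80 ATP with DMSO and 100% = DMSO wells without ATP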
Active calls of the source: *; / = no result shown. Compounds with a hit are over-represented: about 4.5% of the library has one in this group of screens.

SMILES	OX1R antag-1	OX1R antag-2	TAAR1 antagonist	GPR7 antagonist	TAAR1 ag	CHO parental Ca	TAAR1 ag conf	Ga16 nonsel ag	TAAR1 desens	Ga16 nonsel ant
Cc1cccc(NC(=O)CNC(=O)[C@H]2O[C@@H](n3ccc(=O)[nH]c3=O)[C@H](O)[C@@H]2O)c1C	/	/	-15.7	/	0.7	/	/	/	/	/
O=C(Nc1ccccc1)c1nnsc1S(=O)c1ccc(Cl)cc1 (stereo not drawn)	24.9	33.3	96.5*	4.4	67.5*	25.2	49.1*	22.9*	81.0*	38.3*
O=C1NC[C@H](CCCCN2CCN(Cc3ccccc3)C(=O)C2=O)N(CC2CCCCC2)C1=O	/	/	-0.8	/	0.5	/	/	/	/	/
Cc1cccc(C(=O)NCC(=O)NC2CCC(C)CC2)c1 (stereo not drawn)	-11.9	5.0	3.7	/	-1.6	0.7	/	/	/	/
COc1ccc(NC(=O)C2Cc3c(-c4cccc(F)c4)ccnc3O2)cc1OC (stereo not drawn)	/	/	35.5	/	4.5	/	/	/	/	/
CN(C(=O)c1cn(C)c2ccccc12)c1ccc(Oc2cccnc2)cc1	/	/	22.6	/	4.1	/	/	/	/	/
C=CCNc1nc(Nc2ccc(OC)c(OC)c2)c2sc(-c3ccccc3)cc2n1	/	/	0.2	/	-0.8	/	/	/	/	/
CC(=O)c1ccc(NC(=O)Nc2ccccc2)cc1	-6.4	14.1	15.1	11.7	53.6*	-3.9	67.8*	11.3	55.4*	14.3
COc1ccc2cc(CN(CCc3ccccc3)Cc3nnnn3CC3CCCO3)c(=O)[nH]c2c1 (stereo not drawn)	-10.5	23.6	56.9*	-3.1	92.3*	-5.1	77.6*	4.9	75.1*	17.1
CCCCCOc1ccc(Br)cc1CSC(=N)N	/	/	92.8*	71.7*	93.4*	/	105.6*	60.1*	102.0*	71.5*
COc1ccc(CCNc2oc(Cc3ccccc3)nc2C#N)cc1OC	-25.9	29.9	27.4	9.3	1.9	-20.3	/	/	/	/
CCc1cnc(Nc2nc(C(N)Cc3ccc(Cl)cc3)cs2)nc1 (stereo not drawn)	/	/	28.7	/	51.2*	/	70.1*	31.8*	41.3	28.0*
COC(=O)CN1C(=O)[C@H]2[C@@H](/C=C/c3ccccc3)N3C(=O)CN(Cc4ccc(-c5ccccc5)cc4)C(=O)[C@@]3(C)[C@H]2C1=O	-42.2	3.1	-5.8	/	0.2	-32.9	/	/	/	/
CC(C)(C)c1ccc(OCCCCCCN2CCNCC2)cc1	-12.1	8.1	-37.9	/	30.6	2.6	/	/	/	/
COC(=O)C1CCN(S(=O)(=O)c2c[nH]c(=O)[nH]c2=O)CC1	/	/	3.9	/	1.2	/	/	/	/	/
CN1CCN(/N=C/c2ccc(N(c3ccccc3)c3ccccc3)cc2)CC1	-11.7	9.0	49.7*	-16.8	72.7*	-3.7	71.6*	27.6*	55.8*	35.3*
CCN(Cc1ccncc1)Cc1c(O)ccc2ccccc12	/	/	-7.3	-6.3	53.2*	/	54.6*	1.6	20.7	6.5
CN1C(=O)NC(c2ccccc2)C2=C1CN(CCc1ccccc1)C2=O (stereo not drawn)	-18.2	9.2	18.9	2.8	57.9*	-10.9	71.5*	2.4	53.7*	11.3
CC(C)C[C@H]1CN=C(Nc2ccccc2)N1CCc1ccc(F)cc1	75.1*	14.8	104.4*	/	119.2*	56.7*	127.2*	80.4*	102.4*	71.7*
CC(=O)c1ccc(OC(C)C)c(CSC(=N)N)c1	-6.7	14.9	-9.5	-5.8	30.2	-9.7	/	/	/	/
Cc1ccc(NC(=O)Cn2cnc(C(=O)Nc3ccc(C)c(C)c3)n2)cc1C	-0.8	7.0	0.8	/	0.0	-4.6	/	/	/	/
O=C(NC1CCCC1)C1CCN(C(=O)c2ccc(Cl)cc2Cl)CC1	-16.8	8.6	-17.3	5.6	4.8	1.2	/	/	/	/
CN(Cc1ccc2c(c1)CCCN2C)C(=O)[C@H]1O[C@@H](n2cnc3c(N)ncnc32)[C@H](O)[C@@H]1O	/	/	0.4	/	1.3	/	/	/	/	/
CCOc1ccc(C=NCC(O)c2ccccc2)cc1 (stereo not drawn)	-3.8	4.9	75.8*	-0.3	93.7*	-7.7	105.7*	1.1	88.4*	-0.5
COc1cccc(-c2c(C(=O)N/N=C(\C)c3ccncc3)nnn2-c2nonc2N)c1	-29.8	16.0	-11.4	-8.7	14.2	-9.5	/	/	/	/
SMILES	OX1R antag-1	OX1R antag-2	TAAR1 antagonist	GPR7 antagonist	TAAR1 ag	CHO parental Ca	TAAR1 ag conf	Ga16 nonsel ag	TAAR1 desens	Ga16 nonsel ant
COC(=O)N1C[C@H](OCCCOCc2ccccc2)[C@H]2C[C@@H]1c1ccccc1O2	/	/	-18.6	/	-0.6	/	/	/	/	/
CCC1NC(=O)c2cc3ccccc3cc2-n2c1nc1cc(OC)c(OC)cc1c2=O (stereo not drawn)	/	/	-4.5	/	9.2	/	/	/	/	/
COC(=O)c1c(-c2ccc(OC)cc2)c2c(c3c4cc(OC)ccc4n(S(=O)(=O)c4ccc(C)cc4)c13)C(=O)N(C)C2	/	/	-21.3	/	-1.3	/	/	/	/	/
COC(=O)c1c(N)sc(C(=O)NCCc2ccccc2)c1C	/	/	73.5*	-1.6	101.4*	/	86.1*	4.3	88.9*	21.6*
O=C(Cc1n[nH]c(=O)[nH]c1=O)N/N=C/c1ccccc1	6.9	9.0	19.1	4.4	65.9*	-4.6	73.9*	-0.3	55.0*	10.2
O=C1c2cccc3c(N4CCCCC4)ccc(c23)C(=O)N1c1cccc(O)c1	56.0*	6.7	79.1*	-0.7	120.6*	56.2*	26.7	31.7*	37.8	48.1*
CCCCC1CCC(C(=O)N(CC(C)C)c2c(N)n(Cc3ccccc3)c(=O)[nH]c2=O)CC1 (stereo not drawn)	-23.9	18.1	7.0	/	-0.8	-18.0	/	/	/	/
O=c1[nH]ncc2c3ccccc3n(Cc3cccc(Cl)c3)c12	-5.7	28.5	26.9	-7.5	54.0*	-17.2	4.1	2.5	11.0	10.4

Source: PubChem BioAssay
